Results on six molecules are retold here after ChEMBL document CHEMBL1765022, “Synthesis and biological evaluation of tetracyclic thienopyridones as antibacterial and antitumor agents” (Bioorg Med Chem, 2011).

For assay [1], the system named is Acinetobacter baumannii. The experiment in a line: Antimicrobial activity against Acinetobacter baumannii ATCC 19606 by broth dilution method. Type of assay: functional. In short, it runs like this:
(§1)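 Twofold serial broth dilution in Mueller Hinton Broth. […] Growth (drug-free), DMSO solvent and organism-free sterility tubes were included. Three replicates per organism, at least three independent experiments.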
(In general: Broth dilution looks for growth in wells or tubes with falling amounts of substance.)

The subject of assay [2] is Staphylococcus aureus. The experiment in a line: Antimicrobial activity against quinilone-pencillin-resistant Staphylococcus aureus isolate SAR 72 by broth dilution method. Type of assay: functional. The essentials:
(§2)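 Twofold serial broth dilution in Mueller Hinton Broth. […] Drug-free tubes, DMSO-only tubes and organism-free tubes served as growth, solvent and sterility controls. Three replicates per organism, at least three independent experiments.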

Assay [3] can be described thus: Inhibition of Escherichia coli topoisomerase 4 assessed as decatenation of kDNA after 30 mins by electrophoresis. The essentials: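 E. coli topoisomerase IV decatenation of kinetoplast DNA was run in 40 mM HEPES-KOH pH 7.6 with 100 mM potassium glutamate, at varying compound amounts. Products were separated by agarose electrophoresis and quantified by gel documentation. IC₅₀ (µg/mL) is the concentration halving decatenation relative to drug-free enzyme control.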

Assay [4] relates to Staphylococcus aureus. The experiment in a line: Antimicrobial activity against quinilone-pencillin-resistant Staphylococcus aureus isolate SAR 4790 by broth dilution method. Type of assay: functional. The essentials: as §2
A further assay has as its system Saccharomyces cerevisiae. In words: Antimicrobial activity against Saccharomyces cerevisiae ATCC 9763 by broth dilution method. The format is functional. The essentials: (§3)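 Fungi were tested by twofold serial broth dilution in Sabouraud Dextrose Broth. Inoculum was 1x10³ CFU/mL, with 48 h at 30 °C before MIC determination. Growth, DMSO solvent and sterility controls were included. Three replicates per organism, at least three independent experiments.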

The next assay concerns Pseudomonas aeruginosa. In words: Antimicrobial activity against Pseudomonas aeruginosa ATCC 9027 by broth dilution method. The format is functional. The essentials: as §1
For the next assay, the system named is Haemophilus influenzae. In words: Antimicrobial activity against Haemophilus influenzae ATCC 19418 by broth dilution method. The format is functional. In short, it runs like this: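 H. influenzae was grown in Haemophilus Test Medium using twofold serial broth dilution. […] Drug-free, DMSO-only and organism-free control tubes were included. Triplicates, with at least three independent experiments.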

For another assay, the system named is Bacillus cereus. In words: Antimicrobial activity against Bacillus cereus ATCC 11778 by broth dilution method. Type of assay: functional. In short, it runs like this:
as §1

The next assay has as its system Bacillus subtilis. In words: Antimicrobial activity against Bacillus subtilis ATCC 6633 by broth dilution method. Type of assay: functional. The essentials: as §1
Another assay has as its system Candida tropicalis. In words: Antimicrobial activity against Candida tropicalis ATCC 1369 by broth dilution method. The format is functional. In short, it runs like this:
as §3

Assay [5] has as its system Staphylococcus aureus. The experiment in a line: Antimicrobial activity against Staphylococcus aureus ATCC 6538 by broth dilution method. Type of assay: functional. In short, it runs like this:
as §1

The test system of the next assay is Aspergillus niger. In words: Antimicrobial activity against Aspergillus niger ATCC 6275 by broth dilution method. The format is functional. The essentials:
as §3

Assay [6] relates to Staphylococcus epidermidis. The experiment in a line: Antimicrobial activity against Staphylococcus epidermidis ATCC 12228 by broth dilution method. Type of assay: functional. In short, it runs like this:
as §1

Assay [7] is described as follows: Inhibition of Escherichia coli DNA gyrase assessed as reduction of DNA supercoiling activity using pBR322 DNA substrate after 30 mins by electrophoresis.
Assay [8] is described as follows: Antimicrobial activity against Bacillus thuringiensis var.kurstaki BGSC 4D1 by broth dilution method. The format is functional, Bacillus thuringiensis serovar kurstaki. The essentials: as §1
In the next assay the test system is Priestia megaterium. In words: Antimicrobial activity against Bacillus megaterium ATCC 19213 by broth dilution method. The format is functional. The essentials: as §1
For another assay, the system named is NHDF. The experiment in a line: Antitumor activity against human NHDF cells after 72 hrs by MTT assay. Type of assay: functional, cell-based. In short, it runs like this: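 Cells were kept at 37 °C in 5% CO₂, in medium with 2 mM glutamine and 10% FBS; HuDe fibroblasts were grown in DMEM. Compounds were freshly dissolved in DMSO (final ≤0.1% v/v; controls received equal solvent) and applied at 0.1–20 µM for 72 h. Viability was read by MTT. IC₅₀ was extrapolated from Hill-fitted dose–response curves, from at least three independent experiments.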

Assay [9] concerns Escherichia coli. In words: Antimicrobial activity against Escherichia coli ATCC 8739 by broth dilution method. Type of assay: functional. In short, it runs like this:
as §1

Assay [10] has as its system Acinetobacter baumannii. The experiment in a line: Antimicrobial activity against quinilone-pencillin-resistant Acinetobacter baumannii clinical isolate by broth dilution method. Type of assay: functional.
Assay [11] concerns Staphylococcus epidermidis. The experiment in a line: Antimicrobial activity against quinilone-pencillin-resistant Staphylococcus epidermidis clinical isolate by broth dilution method. The format is functional.
Assay [12] deals with Escherichia coli. The experiment in a line: Antimicrobial activity against quinilone-pencillin-resistant Escherichia coli clinical isolate by broth dilution method. The format is functional.

Converted amounts (≈) assume the structure as drawn.

As to `O=C(O)c1cn(C2CC2)c2cc(N3CCNCC3)c(F)cc2c1=O` [CIPROFLOXACIN], the MIC was 0.7 µg/mL (≈ 2.11 µM) with Acinetobacter baumannii [1]; 100 µg/mL (≈ 302 µM) against Staphylococcus aureus [2]; greater than 100 µg/mL with Staphylococcus aureus [4]; greater than 100 µg/mL in the assay on Saccharomyces cerevisiae; 0.07 µg/mL (≈ 0.211 µM) in the assay on Pseudomonas aeruginosa; 0.15 µg/mL (≈ 0.453 µM) in the assay with Haemophilus influenzae. In addition, the MIC was 0.3 µg/mL (≈ 0.905 µM) in the assay with Bacillus cereus; 0.03 µg/mL (≈ 0.0905 µM) in the assay with Bacillus subtilis; greater than 100 µg/mL against Candida tropicalis; 0.3 µg/mL (≈ 0.905 µM) in the assay with Staphylococcus aureus [5]; greater than 100 µg/mL with Aspergillus niger; 0.07 µg/mL (≈ 0.211 µM) in assay [6]. Also, the MIC in assay [8] came out at 0.03 µg/mL (≈ 0.0905 µM); against Priestia megaterium, 0.007 µg/mL (≈ 0.0211 µM). The IC50 (commonly the concentration needed to halve the response being measured) in assay [3] was determined as 4.6 µg/mL (≈ 13.9 µM); in [7], 0.34 µg/mL (≈ 1.03 µM).

In turn, `Cc1c2ccncc2c(C)c2c1[nH]c1ccccc12` [ELLIPTECINE] registered an IC50 with NHDF greater than 10 µM.

For the molecule `CO/N=C1\CN(c2nc3c(cc2F)c(=O)c(C(=O)O)cn3C2CC2)CC1CN` (configuration not stated) [GEMIFLOXACIN], the MIC with Acinetobacter baumannii [1] is 0.3 µg/mL (≈ 0.77 µM); in the assay with Staphylococcus aureus [2], 6 µg/mL (≈ 15.4 µM); in the assay with Escherichia coli [9], 0.015 µg/mL (≈ 0.0385 µM); with Staphylococcus aureus [4] it was 50 µg/mL (≈ 128 µM); against Saccharomyces cerevisiae, greater than 100 µg/mL; with Pseudomonas aeruginosa it was 0.07 µg/mL (≈ 0.18 µM). For the same molecule, the MIC was 0.015 µg/mL (≈ 0.0385 µM) against Haemophilus influenzae; 100 µg/mL (≈ 257 µM) against Acinetobacter baumannii [10]; 0.07 µg/mL (≈ 0.18 µM) in the assay with Bacillus cereus; 0.007 µg/mL (≈ 0.018 µM) with Bacillus subtilis; 50 µg/mL (≈ 128 µM) in assay [11]; greater than 100 µg/mL in the assay on Candida tropicalis. Besides, the MIC was 0.015 µg/mL (≈ 0.0385 µM) in the assay with Staphylococcus aureus [5]; greater than 100 µg/mL in the assay with Aspergillus niger; 50 µg/mL (≈ 128 µM) against Escherichia coli [12]; 0.015 µg/mL (≈ 0.0385 µM) in assay [6]; 0.015 µg/mL (≈ 0.0385 µM) in assay [8]; 0.0003 µg/mL (≈ 0.00077 µM) against Priestia megaterium.

For the molecule `C[C@H]1COc2c(N3CCN(C)CC3)c(F)cc3c(=O)c(C(=O)O)cn1c23.C[C@H]1COc2c(N3CCN(C)CC3)c(F)cc3c(=O)c(C(=O)O)cn1c23.O` [LEVOFLOXACIN], the MIC was 0.15 µg/mL with Acinetobacter baumannii [1]; 25 µg/mL against Staphylococcus aureus [2]; 100 µg/mL against Staphylococcus aureus [4]; greater than 100 µg/mL against Saccharomyces cerevisiae; 0.3 µg/mL with Pseudomonas aeruginosa; 0.15 µg/mL against Haemophilus influenzae. Further, the MIC in the assay with Acinetobacter baumannii [10] is greater than 100 µg/mL; in the assay on Bacillus cereus, 0.15 µg/mL; against Bacillus subtilis it was 0.03 µg/mL; in assay [11], greater than 100 µg/mL; in the assay with Candida tropicalis, greater than 100 µg/mL; with Staphylococcus aureus [5], 0.07 µg/mL. Further, the MIC in the assay with Aspergillus niger is greater than 100 µg/mL; in the assay on Escherichia coli [12], 25 µg/mL; in [6], 0.15 µg/mL; in assay [8], 0.07 µg/mL; in the assay on Priestia megaterium it was 0.03 µg/mL.

Consider `Clc1ccc(COC(Cn2ccnc2)c2ccc(Cl)cc2Cl)c(Cl)c1` (configuration not stated) [MICONAZOLE], for which the MIC came to 12 µg/mL (≈ 28.8 µM) with Saccharomyces cerevisiae, 6 µg/mL (≈ 14.4 µM) in the assay on Candida tropicalis and 3 µg/mL (≈ 7.21 µM) in the assay with Aspergillus niger.

As to `COc1c(N2C[C@@H]3CCCN[C@@H]3C2)c(F)cc2c(=O)c(C(=O)O)cn(C3CC3)c12` [MOXIFLOXACIN], the MIC against Acinetobacter baumannii [1] is 0.15 µg/mL (≈ 0.374 µM); in the assay on Staphylococcus aureus [2] it was 12 µg/mL (≈ 29.9 µM); against Escherichia coli [9] it was 0.03 µg/mL (≈ 0.0747 µM); with Staphylococcus aureus [4], 50 µg/mL (≈ 125 µM); in the assay with Saccharomyces cerevisiae it was greater than 100 µg/mL; against Pseudomonas aeruginosa it was 0.7 µg/mL (≈ 1.74 µM). Further, the MIC in the assay on Haemophilus influenzae is 0.03 µg/mL (≈ 0.0747 µM); in the assay on Bacillus cereus, 0.3 µg/mL (≈ 0.747 µM); against Bacillus subtilis, 0.015 µg/mL (≈ 0.0374 µM); with Candida tropicalis, greater than 100 µg/mL; with Staphylococcus aureus [5], 0.03 µg/mL (≈ 0.0747 µM); against Aspergillus niger, greater than 100 µg/mL. Moreover, the MIC came out at 0.07 µg/mL (≈ 0.174 µM) in [6], 0.03 µg/mL (≈ 0.0747 µM) in assay [8] and 0.003 µg/mL (≈ 0.00747 µM) in the assay on Priestia megaterium. The IC50 in assay [3] worked out at 5 µg/mL (≈ 12.5 µM); in [7], 0.85 µg/mL (≈ 2.12 µM).
